Bioassay records deposited in PubChem by several laboratories.
m5-HT2A agonist: agonists of mouse serotonin 5-HT2A receptor (HTR2A) | P35363 | CHO-K1 mHTR2A beta-arrestin complementation, luminescence; percent of 30 µM serotonin response | activation, % at 7.6 µM | hit rate 0.66% among 360,000 | AID 624169;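 active means activation above a run cutoff, the mean activation of all tested compounds plus 3 SD, cut at about 14% in these data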;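 further: 0% = plate median of compound wells and 100% = 30 µM serotonin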
MC4R antagonist: human MC4R antagonism in cAMP assay | MC4R-expressing cells, MTII-stimulated cAMP, LANCE TR-FRET | inhibition, % at 6.5 µM | hit rate 0.48% among 360,000;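 active means inhibition above its plate's cutoff, the mean of tested wells on that plate plus 3 SD, cut at about 29% in these data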;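 further: 0% = Melanotan II alone and 100% = Melanotan II plus saturating MCL0020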
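Assay system: human MC4R-expressing U2OS cells; reagent: Melanotan II stimulation of cells; dosing: 6.5 µM single dose; timing: compound 30 min, challenge 1 h, detection 1 h; signal: TR-FRET cAMP assay; replicates: one well per compound, no replicates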
TAAR1 ag: agonists of human TAAR1. CHO RD-HGA16 TAAR1, Fluo-8 calcium fluorescence; vehicle wells 0%, saturating PEA agonist 100%. activation, % at 3 µM. hit rate 0.99% among 360,000. AID 624467;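 active means activation above the mean activation of all test compounds in the run plus 3 SD, cut at about 38% in these data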
Target sequence (Q96RJ0 whole entry, looked up): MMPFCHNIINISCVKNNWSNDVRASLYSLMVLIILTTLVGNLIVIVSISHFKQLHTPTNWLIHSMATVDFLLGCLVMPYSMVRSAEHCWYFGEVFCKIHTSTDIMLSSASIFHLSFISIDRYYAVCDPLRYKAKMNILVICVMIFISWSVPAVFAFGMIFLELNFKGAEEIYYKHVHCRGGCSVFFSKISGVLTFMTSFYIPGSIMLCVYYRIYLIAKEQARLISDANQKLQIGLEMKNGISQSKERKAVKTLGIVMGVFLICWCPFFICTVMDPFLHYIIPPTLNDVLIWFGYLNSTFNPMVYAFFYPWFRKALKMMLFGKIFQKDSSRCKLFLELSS
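Benchmarks: low control DMSO, high control PEA (EC100); System: CHO RD-HGA16 cells carrying human TAAR1 plus Gα16; Detection: Fluo-8 fluorescence, 5 s baseline then 140 s kinetic read; Schedule: 17-24 h plating, Fluo-8 75 min 37 °C, 30 min RT; Read-out basis: % activation from peak over basal fluorescence ratio, DMSO-to-PEA scaled.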
MC4R ag barr: activates human MC4R beta-arrestin recruitment | hit rate 0.98% among 360,000 | P32245 | AID 540308 | activation, % at 8.9 µM | U2OS MC4R beta-arrestin complementation, luminescence; percent of melanotan II response, DMSO zero;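 active means activation above a per-plate cutoff, the mean activation of sample wells on that plate plus 3 SD, cut at about 8% in these data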
TAAR1 antag: antagonists of human TAAR1 | Q96RJ0 | CHO RD-HGA16 TAAR1, Fluo-8 calcium fluorescence, antagonist | inhibition, % at 3 µM | hit rate 1.5% among 360,000 | AID 624466;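 active means inhibition above a per-plate cutoff, the mean inhibition of test compounds on that plate plus 3 SD, cut at about 49% in these data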;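 further: 0% = DMSO plus EC80 beta-PEA response and 100% = DMSO alone without agonist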
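Assay system: CHO-derived RD-HGA16 cells stably expressing human TAAR1 plus Gα16. Timing: 140 s kinetic read after compound, 140 s after agonist. Technique: kinetic Fluo-8 calcium fluorescence measurement. Measure: % inhibition of agonist calcium response.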
Beta2AR agonist: activates human beta-2 adrenergic receptor causing internalization | P07550 | Am2.2-beta2AR cells, FAP receptor internalization, flow cytometry | response, % (test concentration not listed) | hit rate 0.43% among 340,000 | AID 504454;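 active means response above a set limit, near 3 SD of response in nonfluorescent compounds, cut at about 42% in these data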
* marks the source's active call; other numbers are inactive results; / = no result shown; + = active, no number; ! = a repeat was not active. Rows were chosen to be rich in hits. Some 4.3% of all compounds tested hit in one or more screens of this group.

SMILES | m5-HT2A agonist | MC4R antagonist | TAAR1 ag | MC4R ag barr | TAAR1 antag | Beta2AR agonist
CCCS(=O)(=O)NC(=O)C1(C)CCN(C(=O)c2ccc(SC(F)(F)F)cc2)C1 (configuration not stated) | -1 | -3 | 1 | 0 | -3 | /
COc1cc(C(C)=O)ccc1OCC(O)CN1CCN(c2ccccc2)CC1 (configuration not stated) | 12 | 16 | -1 | 2 | -2 | -5
O=C(Cc1cccs1)Nc1ccc(NC(=O)c2ccco2)cc1 | 3 | 3 | 15 | -1 | 8 | -10
CCN(CC)CCOc1ccc(Br)cc1 | 3 | 10 | -2 | 1 | 9 | 3
COc1cccc(Nc2nc(C(N)c3ccccc3Cl)cs2)n1 (configuration not stated) | 0 | -1 | 23 | -4 | 19 | /
O=C(CSc1ncnc2c1oc1ccccc12)Nc1nc2ccccc2s1 | -2 | 8 | -1 | 8.6* | -27 | -5
Brc1ccc(N=C/C=C/C=C/Nc2ccc(Br)cc2)cc1 | -1 | -5 | 12 | -2 | -14 | -1
COc1ccc(Cn2cc3c(-c4ccc(F)cc4)nnc-3c3cc(OC)c(OC)cc32)cc1 | -6 | -1 | 5 | 0 | -23 | -28
Cc1ccc(O)c(-c2cc(-c3ccccc3[N+](=O)[O-])[nH]n2)c1 | -1 | 2 | 9 | 8.9* | 57* | 2
CN1CCc2c(sc(NC(=O)c3ccc(S(=O)(=O)N4CCc5ccccc54)cc3)c2C(N)=O)C1 | / | / | 27 | / | 50* | /
Cc1ccc([N+](=O)[O-])cc1NC(=O)c1ccccc1 | 0 | 19 | -1 | -2 | 6 | 6
O=C1c2ccccc2C(=O)N1CCCCc1cn(C[C@H]2CC[C@@H]([C@@H]3CC[C@H](Cn4cc(CCCCN5C(=O)c6ccccc6C5=O)nn4)O3)O2)nn1 | 1 | 21 | 20 | -1 | 55* | -2
CCOC(=O)[C@]12CCC=C1N(Cc1ccc3c(c1)OCO3)C(=O)[C@H](CC(=O)NCCCOC)C2 | 10 | / | 0 | / | -1 | /
Cc1[nH]n(-c2ccccc2)c(=O)c1C=NCc1ccncc1 | -2 | 8 | 0 | 1 | -14 | -3
COCCOC(=O)c1c(C)nc(SCC(=O)Nc2cccc3ccccc23)c(C#N)c1-c1ccco1 | -1 | 15 | 2 | -3 | 51* | 11
O=C1Nc2ccccc2-n2nnnc2C1N1CCN(C(=O)C2CCCO2)CC1 (configuration not stated) | -5 | / | 1 | / | 16 | /
CC(C)c1nnc(NC(=O)c2ccc3c(c2)OCO3)s1 | 3 | 6 | 4 | -4 | 5 | 2
O=C(NCCO)c1ccc(CSc2nc3ccccc3[nH]2)cc1 | 1 | 8 | 7 | -2 | -9 | -18
CCNc1nc(NCC)nc(SCCOC(=O)Nc2ccc(Cl)cc2Cl)n1 | -1 | 26 | 9 | 8.9* | 12 | -6
COC(=O)[C@]12CCCCC=C1N(CCc1ccc(OC)c(OC)c1)C(=O)[C@H](CC(=O)N1CCC(c3ccccc3)CC1)C2 | 1 | / | 5 | / | 67* | /
CCc1ccc(NC(=O)Nc2ccc3c(c2)N(C)C(=O)CS3)cc1 | 3 | 0 | 6 | 4 | 49* | 29
Cc1ccc(Nc2nc3c(c(=O)[nH]c(=O)n3C)n2Cc2ccc(F)cc2)cc1 | -5 | 14 | -2 | 8.9* | -19 | 8
O=C(Cc1ccccc1)NCc1ccc(-n2cccc2)cc1 | -10 | -3 | 38* | -1 | 13 | -1
CN(C)/C=N/C(=S)Nc1ccccc1F | 2 | 1 | -1 | 0 | -4 | 51*
Cc1ccc2nc(-c3ccc(NC(=O)Cc4cccs4)cc3)[nH]c2c1 | -4 | 15 | 5 | 9.4* | 17 | 11
CN1CCN(c2ccc(C(F)(F)F)cc2NC(=O)Nc2ccccc2)CC1 | -2 | 6 | 52* | 3 | 29 | 17
CSc1nnc(-c2ccc(S(=O)(=O)N3CCCCC3)cc2)o1 | -13 | 13 | -3 | 0 | 6 | -5
CCOC(=O)N/N=C/c1cn(CCCOc2ccc(C)cc2)c2ccccc12 | 0 | -3 | 1 | 8 | 20 | 71*
